Measurements as given in ChEMBL document CHEMBL1124829, “Methylating agents as trypanocides” (1990).

Legend:
Assay type in all cases: functional
Mus musculus [1] = assay: (§1) Mean life extension in mice bearing Trypanosoma rhodesiense, after ip administration at a dose of 0.2 mmol/kg; design: unit: days
Outline: (§2)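 Female CD-1 mice, 6-8 weeks old, 25-35 g, infected ip with about 10^6 freshly isolated trypanosomes in PBSG. At day 3 post-infection they got a single ip dose, dissolved in 50 µL DMSO or in 0.5 mL PBSG adjusted to pH 7.4. Activity is the days of survival beyond vehicle-only controls, as the mean of 4 mice to the nearest day. Parasitemia was monitored to exclude toxic deaths.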

Mus musculus [2] = assay: Mean life extension in mice bearing Trypanosoma rhodesiense, after ip administration at a dose of 0.5 mmol/kg
Mus musculus [3] = assay: Mean life extension was determined in mice bearing Trypanosoma brucei (M110) after administration of 0.2 mmol/kg per dose
Outline: (§3)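 Female CD-1 mice, 6-8 weeks old, were infected ip with about 10^6 cells in PBSG. When parasitemia reached about 10^8 cells/mL they got a single 0.2 mmol/kg dose in DMSO. The result is days survived beyond DMSO-only controls, as the mean of 4 animals to the nearest day with SE. Survival of 30 days or more was counted as cure.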

Mus musculus [4] = assay: Mean life extension was determined in mice bearing Trypanosoma brucei gambiense (TxTAT 1.0), after administration of 0.2 mmol/kg per dose; outline: as §3
Mus musculus [5] = assay: Mean life extension was determined in mice bearing Trypanosoma brucei rhodesiense (YTAT 1.1) after administration of 0.2 mmol/kg per dose; outline: as §3
Mus musculus [6] = assay: Mean life extension was determined in mice bearing Trypanosoma equiperdum (1559), after administration of 0.2 mmol/kg per dose; outline: as §3
Mus musculus [7] = assay: Mean life extension was determined in mice bearing Trypanosoma evansi (SAK), after administration of 0.2 mmol/kg per dose; outline: as §3
Mus musculus [8] = assay: Mean life extension was determined in mice bearing Trypanosoma evansi (SN) after administration of 0.2 mmol/kg per dose; outline: as §3
Mus musculus [9] = assay: Mean life extension in mice bearing Trypanosoma rhodesiense, after ip administration at 0.5 mmol/kg dose; outline: as §2
Mus musculus [10] = assay: Mean life extension in mice bearing Trypanosoma rhodesiense, after ip administration at 0.4 mmol/kg dose
Mus musculus [11] = assay: Mean life extension in mice bearing Trypanosoma rhodesiense, after ip administration at 0.9 mmol/kg dose; outline: as §2
Mus musculus [12] = assay: as §1; outline: as §2

Compound `CCNNCC.Cl.Cl` has a Mean life extension (Mus musculus [1]) of 0.

For `CNNC.Cl.Cl`, the Mean life extension (Mus musculus [1]) was 4.

`CNN.Cl.Cl` showed a Mean life extension (Mus musculus [2]) of 1.

For `CN(NC(=O)c1ccccc1)C(=O)c1ccccc1`, the Mean life extension (Mus musculus [1]) was 0.

`O=S(=O)(NNS(=O)(=O)c1ccccc1)c1ccccc1` was tested, and the Mean life extension (Mus musculus [1]) was 0.

`CN(NS(C)(=O)=O)S(C)(=O)=O` was tested, and the Mean life extension (Mus musculus [3]) was 11, the Mean life extension (Mus musculus [4]) was 13 and the Mean life extension (Mus musculus [5]) was 12. The Mean life extension (Mus musculus [6]) was 12, the Mean life extension (Mus musculus [7]) was >30 and the Mean life extension (Mus musculus [8]) was 12. For the same compound, the Mean life extension (Mus musculus [1]) was 12.

`CN(NS(=O)(=O)c1ccccc1)S(=O)(=O)c1ccccc1` was tested, and the Mean life extension (Mus musculus [1]) was 5.

`COc1ccc(S(=O)(=O)NN(C)S(C)(=O)=O)cc1` showed a Mean life extension (Mus musculus [1]) of 4.

With `CN(C)/N=N/c1[nH]cnc1C(N)=O` [DACARBAZINE] the Mean life extension (Mus musculus [9]) was >30 and the Mean life extension (Mus musculus [1]) was 6.

`Cl.Cl.NN` [HYDRAZINE DIHYDROCHLORIDE] showed a Mean life extension (Mus musculus [2]) of 0.

For `COS(C)(=O)=O` [METHANESULFONIC ACID METHYL ESTER], the Mean life extension (Mus musculus [1]) was 1.

`CN(N=O)C(N)=O` [N-METHYL-N-NITROSUREA] was tested, and the Mean life extension (Mus musculus [10]) was >30 and the Mean life extension (Mus musculus [1]) was 8.

With `CNNCc1ccc(C(=O)NC(C)C)cc1` [PROCARBAZINE] the Mean life extension (Mus musculus [11]) was >30 and the Mean life extension (Mus musculus [1]) was 5.

Compound `CN(N=O)C(=O)N[C@@H](C=O)[C@@H](O)[C@H](O)[C@H](O)CO` [STREPTOZOCIN] has a Mean life extension (Mus musculus [12]) of 4.

`CCOS(=O)(=O)OCC` [SULFURIC ACID DIETHYL ESTER] gave a Mean life extension (Mus musculus [1]) of 0.

With `COS(=O)(=O)OC` [SULFURIC ACID DIMETHYL ESTER] the Mean life extension (Mus musculus [1]) was 3.
